{
  "source": "ChEMBL document CHEMBL1157195",
  "about": "“Synthesis, cytotoxic activity, and SAR analysis of the derivatives of taxchinin A and brevifoliol” (Bioorg Med Chem, 2008)",
  "note": "The source made the active and inactive calls. The rule behind the calls is not given here.",
  "data": [
    {"tested_on": "A459", "assay": "(§1) Cytotoxicity against human A459 cells after 72 hrs by sulforhodamine B assay", "type": "cell-based", "settings": "not given", "outline": "(§2)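 Human non-small lung cancer cells (A459, ATCC), exponentially growing, seeded at 4 × 10^4/mL in 96-well plates and pre-incubated 72 h at 37 °C, 5% CO2. Compounds added at 100, 10, 1 and 0.1 μM; further 72 h exposure. Cells fixed with cold 50% TCA (4 °C, 1 h), stained 30 min with 0.4% SRB in 1% acetic acid, dye solubilized in 10 mM unbuffered Tris; OD read at 570 nm.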", "values": [
      {"smiles": "C=C1[C@H]2C[C@]3(C(C)(C)O)C[C@H](O)C(C)=C3[C@@H](OC(=O)c3ccccc3)[C@H](OC(C)=O)[C@]2(C)[C@@H](OC(C)=O)C[C@@H]1O", "Activity": "inactive"},
      {"smiles": "C=C1[C@H]2C[C@]3(C(C)(C)O)CC(=O)C(C)=C3[C@@H](OC(=O)c3ccccc3)[C@H](OC(C)=O)[C@]2(C)[C@@H](OC(C)=O)C[C@@H]1O", "Activity": "inactive"}
    ]},
    {"tested_on": "not listed separately", "assay": "as §1", "type": "cell-based", "settings": "Homo sapiens, A459, 72 h; read-out: IC50", "outline": "as §2", "units": {"IC50": "µM"}, "values": [
      {"smiles": "C=C1C(=O)C[C@H](OC(C)=O)[C@@]2(C)[C@@H](OC(C)=O)[C@H](OC(=O)c3ccccc3)C3=C(C)[C@H]4C[C@]3([C@@H](OC(C)=O)[C@H]12)C(C)(C)O4", "IC50": 0.75},
      {"smiles": "C=C1C(=O)C[C@H](OC(C)=O)[C@@]2(C)[C@@H](OC(C)=O)[C@H](OC(=O)c3ccccc3)C3=C(C)[C@@H](O)C[C@@]3(C(C)(C)O)[C@@H](OC(C)=O)[C@H]12", "IC50": 3.16},
      {"smiles": "CC(=O)O[C@H]1CC=C(C=O)[C@H]2C=C3CC(=O)C(C)=C3[C@@H](OC(=O)c3ccccc3)[C@H](OC(C)=O)[C@]12C", "IC50": 11.3},
      {"smiles": "CC(=O)O[C@H]1CC=C(C=O)[C@H]2C[C@]3(C(C)(C)O)CC(=O)C(C)=C3[C@@H](OC(=O)c3ccccc3)[C@H](OC(C)=O)[C@]12C", "IC50": 31.6},
      {"smiles": "C=C1[C@@H](O[Si](CC)(CC)CC)C[C@H](OC(C)=O)[C@]2(C)[C@@H]1C=C1CC(=O)C(C)=C1[C@@H](OC(=O)c1ccccc1)[C@@H]2OC(C)=O", "IC50": 17.4},
      {"smiles": "C=C1[C@H]2C=C3CC(=O)C(C)=C3C(OC(=O)c3ccccc3)=C[C@]2(C)[C@@H](OC(C)=O)C[C@@H]1O", "IC50": 80.7},
      {"smiles": "C=C1C(=O)C[C@H](OC(C)=O)[C@@]2(C)[C@@H](OC(C)=O)[C@H](OC(=O)c3ccccc3)C3=C(C)[C@@H](O[Si](C)(C)C(C)(C)C)C[C@@]3(C(C)(C)O)[C@@H](OC(C)=O)[C@H]12", "IC50": 0.48},
      {"smiles": "C=C1C(=O)C[C@H](OC(C)=O)[C@@]2(C)[C@@H](OC(C)=O)[C@H](OC(=O)c3ccccc3)C3=C(C)C(=O)C[C@@]3(C(C)(C)O)[C@@H](OC(C)=O)[C@H]12", "note": "[5,13-DIOXOTAXCHININ A]", "IC50": 1.68},
      {"smiles": "C=C1[C@@H](O[Si](CC)(CC)CC)C[C@H](OC(C)=O)[C@@]2(C)[C@@H](OC(C)=O)[C@H](OC(=O)c3ccccc3)C3=C(C)[C@@H](O[Si](CC)(CC)CC)C[C@@]3(C(C)(C)O)[C@@H](OC(C)=O)[C@H]12", "IC50": 87.3},
      {"smiles": "C=C1C(=O)C=C[C@]2(C)[C@@H]1C[C@]1(C(C)(C)O)CC(=O)C(C)=C1[C@@H](OC(=O)c1ccccc1)[C@@H]2OC(C)=O", "IC50": 6.22},
      {"smiles": "C=C1[C@H]2C=C3CC(=O)C(C)=C3[C@@H](OC(=O)c3ccccc3)[C@H](OC(C)=O)[C@]2(C)[C@@H](OC(C)=O)C[C@@H]1O", "IC50": 21.5},
      {"smiles": "C=C1[C@@H](O)C[C@H](OC(C)=O)[C@@]2(C)[C@@H](OC(C)=O)[C@H](OC(=O)c3ccccc3)C3=C(C)[C@@H](O[Si](C)(C)C(C)(C)C)C[C@@]3(C(C)(C)O)[C@@H](OC(C)=O)[C@H]12", "IC50": 12.4},
      {"smiles": "C=C1[C@@H](O)C[C@H](OC(C)=O)[C@@]2(C)[C@@H](OC(C)=O)[C@H](OC(=O)c3ccccc3)C3=C(C)C(=O)C[C@@]3(C(C)(C)O)[C@@H](OC(C)=O)[C@H]12", "note": "[13-OXO-TAXCHININ A]", "IC50": 91.6},
      {"smiles": "C=C1C(=O)C=C[C@]2(C)[C@@H]1C=C1CC(=O)C(C)=C1[C@@H](OC(=O)c1ccccc1)[C@@H]2OC(C)=O", "IC50": 2.8},
      {"smiles": "CC(=O)O[C@H]1CC=C(C=O)[C@H]2C[C@@]34C[C@@H](OC3(C)C)C(C)=C4[C@@H](OC(=O)c3ccccc3)[C@H](OC(C)=O)[C@]12C", "IC50": 6.17},
      {"smiles": "C=C1[C@H]2C[C@@]34C[C@@H](OC3(C)C)C(C)=C4[C@@H](OC(=O)c3ccccc3)[C@H](OC(C)=O)[C@]2(C)[C@@H](OC(C)=O)C[C@@H]1O", "IC50": 46.5},
      {"smiles": "C=C1C(=O)C=C[C@@]2(C)[C@@H](OC(C)=O)[C@H](OC(=O)c3ccccc3)C3=C(C)[C@@H](O)C[C@@]3(C(C)(C)O)[C@@H](OC(C)=O)[C@H]12", "IC50": 5.89},
      {"smiles": "C=C1[C@@H](O)C[C@H](OC(C)=O)[C@@]2(C)[C@@H](OC(C)=O)[C@H](OC(=O)c3ccccc3)C3=C(C)[C@@H](O)C[C@@]3(C(C)(C)O)[C@@H](OC(C)=O)[C@H]12", "note": "[TAXCHININ A]", "IC50": 60.5},
      {"smiles": "C=C1C(=O)C=C[C@@]2(C)[C@@H](OC(C)=O)[C@H](OC(=O)c3ccccc3)C3=C(C)C(=O)C[C@@]3(C(C)(C)O)[C@@H](OC(C)=O)[C@H]12", "IC50": 2.48}
    ]},
    {"tested_on": "not listed separately", "assay": "as §1", "type": "cell-based", "settings": "a459", "outline": "as §2", "values": [
      {"smiles": "C=C1[C@@H](O[Si](C)(C)C(C)(C)C)C[C@H](OC(C)=O)[C@@]2(C)[C@@H](OC(C)=O)[C@H](OC(=O)c3ccccc3)C3=C(C)[C@@H](O[Si](C)(C)C(C)(C)C)C[C@@]3(C(C)(C)O)[C@@H](OC(C)=O)[C@H]12", "IC50": "Not Active"},
      {"smiles": "C=C1[C@@H](O)C[C@H](OC(C)=O)[C@@]2(C)[C@@H](OC(C)=O)[C@H](OC(=O)c3ccccc3)C3=C(C)[C@H]4C[C@]3([C@@H](OC(C)=O)[C@H]12)C(C)(C)O4", "IC50": "Not Active"}
    ]}
  ]
}
